assay: Toxicity liver stage against HepG2, at 10uM; type: cell-based; parameters: test concentration 10 uM, cell line HepG2-A16-CD81EGFP; conditions: human, HepG2-A16-CD81EGFP cells; read-out: INHIBITION
Method in brief: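 Uninfected HepG2-A16-CD81EGFP cells, 3 × 10^3 per well, 1536-well, plated on prespotted compound at 10 μM final, parasite-free screening media added to match infected plates; puromycin 10 μM positive, DMSO 0.5% negative; run in parallel with 48 h PbLuc assay at 37 °C, 5% CO2; viability by CellTiter-Glo luminescence, normalized to controls.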

Compound | cytotoxicity at 10 µM [%]
COc1cc(C)c2c(c1C)C[C@H]([C@H](C)C(=O)O)CC2 | -0.95
O=C(NC[C@H]1C[C@@H]2CCN1C[C@@H]2CN1CCOCC1)Nc1ccccc1 | 5.96
COCC(=O)N[C@H](C)c1onc(-c2ccc(Cl)cc2)c1C(=O)O | -5.61
COC(=O)[C@@H]1Cc2ncn(C)c2CN1S(=O)(=O)c1ccc(Cl)cc1 | 4.67
O=C(C1CCN(S(=O)(=O)N2CCCC2)CC1)N1CCC2(CC1)OCCO2 | -17.9
CN1C(=O)C(C)(C)COc2cc(NS(=O)(=O)c3ccccc3F)ccc21 | -5.08
O=C(Nc1cccnc1)c1noc2c1CN(S(=O)(=O)C1CC1)CC2 | 7.06
CS(=O)(=O)N1CCN(c2ccc3ccc(C(=O)NC4CC4)cn23)CC1 | -0.39
CN1CCN(C[C@H]2OC[C@@H]3CCN(Cc4ccsc4)C[C@@H]32)CC1 | -2.19
CCc1nn2c(=N)c(C#N)n[nH]c2c1-c1ccc(OC)cc1 | -3.73
COCCN1CC[C@]2(CN(C(=O)c3cccs3)C[C@H]2C)C1=O | 3.47
CO[C@H]1CO[C@@]2(CCCN(C(=O)C3=CCCCC3)C2)C1 | -9.95
CCN(C)c1ncnc2c1CCN(C(=O)c1ccno1)CC2 | -10
CCc1noc(C2CCCCN2C(=O)c2cc(C)on2)n1 (stereo not given) | 5.67
COc1cc(NCc2cccnc2)c(-c2nn[nH]n2)cc1OC | 7.88
CS(=O)(=O)N[C@@H]1CN(Cc2ccccc2)C[C@H]1O | -2.92
CC(=O)N1CCC(c2ncc(C(=O)Nc3ccccc3)c(C)n2)CC1 | 5.91
Fc1ccccc1CN1CCC[C@@H](Cn2nnc(-c3cccs3)n2)C1 | 4.77
CCC(=O)N1CCCCC1c1nc(N(C)C)ncc1-c1cc(C)no1 (stereo not given) | 5.69
CC(C)c1cc(C(=O)N2CCC3(CCc4ccccc4C(=O)N3)C2)on1 (stereo not given) | 2.53
CC(C)NC(=O)C1CCc2nnc(CNC(=O)c3ccc(Cl)cc3Cl)n21 (stereo not given) | 5.84
COc1c(CNCCc2c[nH]c3ccccc23)c(C(C)C)nn1C | 3.41

Compound | cytotoxicity at 10 µM [%]
Cc1ccccc1CCCN1CCS(=O)(=O)CC1C (stereo not given) | 1.57
Cc1ccccc1C(C)NC(=O)CN1CCN(Cc2ccc(Br)s2)CC1 (stereo not given) | 22.9
CCc1nnc(CS(=O)(=O)c2ccc(C)c(C)c2)n1C | 0.617
Cc1nnc(CN2CCCC2c2ccc3c(c2)OCCCO3)n1C (stereo not given) | 4.86
CN(CCCOc1ccc(F)cc1)S(=O)(=O)c1cnn(C)c1 | -0.336
Cc1cc(C(=O)NCC2CCCC2)c(C)n1-c1cccnc1 | 5.69
CC(NCc1ccc(OCC(N)=O)cc1)c1ccc2c(c1)CCCC2 (stereo not given) | -0.699
CC(C)c1noc(CCC(=O)N2CCN(C)CC2c2ccccc2)n1 (stereo not given) | -5.3
CNC(=O)CCNC(=O)c1cc(Br)c2c(c1)OCCO2 | 3.82
CSCC(CCO)Nc1cccc(C(F)(F)F)n1 (stereo not given) | 0.515
Cn1cc(N2CCC(NC(=O)c3c(F)cccc3Cl)C2=O)cn1 (stereo not given) | 0.91
Cc1[nH]ncc1CCCNC(=O)Nc1ccc(S(C)(=O)=O)nc1 | -3.71
COc1ccc(NC(=O)COc2nn(C)c3nc(C)cc(C)c23)cn1 | -4.36
Cc1nc(C)n(CC2CCCN2Cc2coc(-c3cccs3)n2)n1 (stereo not given) | -9.61
Cc1cnc(C(NC(=O)NCC2(CO)CC2)C2CC2)s1 (stereo not given) | 1.8
CCN1CCCC1CN(CCN(C)C)S(=O)(=O)c1ccccc1C#N (stereo not given) | -8.58
O=C(NCCc1ccccc1Cl)NCC1(O)CCSC1 (stereo not given) | -6.17
COc1ccnc(N2CCN(C(C)c3nc(C)no3)CC2)n1 (stereo not given) | -1.33
CC(C)(C)OC(=O)N1CCC[C@H](NCC2=CCCOC2)C1 | -6.93
NC(=O)c1ccc(OCC(=O)NC2CCc3c(F)cccc32)cc1 (stereo not given) | 14.4
Cc1nn(C)c(C)c1OCC(=O)N1CCCC1 | -10.9
CCN1CCN(C(=O)C(C)N2CCc3cncnc3C2)CC1 (stereo not given) | -10.9

Compound | cytotoxicity at 10 µM [%]
COCCn1cc(NC(=O)NCC2CCN(c3ccccc3)C2)cn1 (stereo not given) | 2.21
Cc1ccc(N2CCCN(C(=O)c3n[nH]c4c3CCC4)CC2)nn1 | 3.81
c1ccc(CCN2CC(n3cccn3)C2)nc1 | -0.2
COc1cc(C)c(CNC(C)c2nc(C)cs2)cc1OC (stereo not given) | 2.58
COc1ccccc1OCC(=O)N1CCN(Cc2noc(C)n2)CC1 | 3.82
Cc1ccc(C2CSCCN2C(=O)c2ccsc2)o1 (stereo not given) | 1.68
CN(C)C1CCN(C(=O)NCc2ccc(Cn3cncn3)cc2)CC1 | -3.6
NS(=O)(=O)N1CCc2ccc(NC(=O)Cc3ccc(F)cc3)cc21 | -9.06
O=C(c1ccoc1)N1Cc2cnn(CC3CC3)c2C(COCC2CC2)C1 (stereo not given) | -6.98
O=C(c1cccs1)N1CCC2(CC1)CN(c1ccsc1)C(=O)CO2 | -70.5
CCOc1ccc(Cl)cc1C(C(=O)O)N1CCOCC1 (stereo not given) | -0.924
Cc1cccc2[nH]c(COCC(=O)N3CCCn4cncc4C3)nc12 | 2.03
CCCn1ncc(CN(Cc2cccnc2)Cc2ccsc2)c1C | 13.1
CC(C)(C)c1ccc(-n2ncc3c2CCCC3N)cc1 (stereo not given) | -0.711
CCC(NC(=O)CCNC(=O)c1ccccc1F)c1cc(C)ccn1 (stereo not given) | -11.4
CCCn1ccnc1CN1CCC(Oc2ccc(Cl)cc2)(C(=O)O)CC1 | 3.47
O=C(O)C(c1ccc2c(c1)OCO2)N1CCC(O)(c2cccnc2)CC1 (stereo not given) | 19.7
CCc1nnc(N2CCN(CCc3ccccc3)C(=O)C2)o1 | -1.01
COc1cc(F)c(C(=O)NCc2cc(C)on2)c(F)c1 | -0.376
Cc1cc(CC(C)NC2CCSCC2)[nH]n1 (stereo not given) | 1.08
CCCn1ncc(C(=O)N(C)Cc2n[nH]c3c2CCC3)c1C | 0.213
CCc1cc(C(=O)N2CCCn3nc(CCC(=O)O)cc3C2)cs1 | -3.32

Compound | cytotoxicity at 10 µM [%]
Cc1cc(F)ccc1OC1(C(=O)O)CCN(Cc2c[nH]cn2)CC1 | 1.18
Cc1ccc(S(=O)(=O)N2C[C@H](C3CC3)[C@@H](N)C2)cc1F | -3.25
Cn1ncc2c(N3CC(N4CCCCC4)C3)nc(-c3ccncc3)nc21 | 5.18
COc1ccc(C(C(=O)O)N(C)CCN2CCOCC2)c(C)c1 (stereo not given) | 2.66
Cc1noc(CN(C)CC2(O)CCCN(CCC3CCCCC3)C2=O)n1 (stereo not given) | -3.73
CN(C)C(=O)c1cccnc1-c1ccc2c(c1)OCO2 | 1.58
CN(Cc1ccccc1)c1ncccc1CNC1CCC1 | 13.5
O=C(NCCc1ccncc1)c1cccc(S(=O)(=O)NC2CCOC2)c1 (stereo not given) | 4.93
CSCCC(=O)N1C[C@@H](C)[C@](O)(C(C)C)C1 | 0.68
CC(C)(C)c1oc(C(N)=O)cc1CN1CCOC(C(F)(F)F)C1 (stereo not given) | -4.81
O=C1N(CCO)CCCC12CCN(Cc1noc(C3CCCC3)n1)C2 (stereo not given) | -0.973
COc1cccc(S(=O)(=O)N2CCCCC2CCN2CCOCC2)c1 (stereo not given) | -5.31
CCC(Nc1nccc(C2CCCC2)n1)c1ccccn1 (stereo not given) | -126
CN(Cc1cc[nH]n1)C(=O)c1ccc2c(c1)nc(N1CC[C@H](O)C1)n2C | 4.43
Cc1ccc(-c2ccc(Cl)nn2)cc1S(N)(=O)=O | -12.3
COc1cccc(OC)c1OCCn1c(C)c(C)oc1=O | 9.61
CCS(=O)(=O)N1CCC(c2nnc(CN3CCCC3)n2C2CC2)CC1 | 14.9
O=C(c1ccc(F)cc1F)N1C[C@@H](O)[C@H](N2CCOCC2)C1 | -1.37
O=C1NCCN1C1CCN(CCOc2ccccc2Cl)CC1 | -6.69
CCC(C)NC(=O)CCNC(=O)Nc1ccc(-n2cncn2)c(F)c1 (stereo not given) | -0.22
CC(C)c1nc(C2CCCN2Cc2ccccc2C#N)no1 (stereo not given) | -7.62
O=C(CS(=O)(=O)CC1CCCCC1)NC1CCCCNC1=O (stereo not given) | -10.6

Compound | cytotoxicity at 10 µM [%]
Cc1ccc(C(=O)NS(=O)(=O)c2cccc3cnccc23)c(=O)[nH]1 | -8.16
Cc1oc(C)c(C(=O)NCc2ccccn2)c1C | -0.729
Cc1nnc2n1CCN(C(=O)c1cc(Cl)c[nH]1)C2 | -5.87
CCc1nnc2n1CCN(C(=O)Cc1csc(-c3ccco3)n1)C2 | -8.7
CCc1nnc2n1CCN(C(=O)c1ccc(C(F)(F)F)nc1C)C2 | -7.28
CCc1nc(CN(CC(N)=O)C(C)C)cs1 | -8.62
CCc1n[nH]c(C2CN(C(=O)c3cnns3)CCO2)n1 (stereo not given) | -3.43
Cc1cnn(CC2CCCN2C(=O)c2cccc(-n3cnnn3)c2)c1 (stereo not given) | -4.3
CCc1[nH]ncc1C(=O)N1CCCC(n2cccn2)C1 (stereo not given) | 4.62
Cc1cnn(CC2CCCN2C(=O)c2cc(Cl)ccc2F)c1 (stereo not given) | -5.82
c1cnn(CC2CN(CC3CCCC3)CCO2)c1 (stereo not given) | -2.55
CC(C)COC(C)C(=O)NCc1cc(F)cc(F)c1 (stereo not given) | 3.37
COc1cccc(N2C(=O)CC3(CCNCC3)C2=O)c1 | 2.67
Cn1cc(N2C(=O)CC[C@@H]3[C@H]2CCN3Cc2nccs2)cn1 | 8.62
COCC1COCCC12CCN(Cc1nccs1)CC2 (stereo not given) | 2.31
Cc1occc1C(=O)N1CCC[C@]2(C[C@@H](OCc3ccccn3)CO2)C1 | -72.4
Cc1noc(C)c1CN1CCN(Cc2cccnc2)c2ncccc2C1 | -67.1
c1ccc(CN2CC[C@@H]3O[C@@H](COCC4CCOCC4)CC[C@@H]32)nc1 | -1.98
Cc1nc(CN2CCO[C@@H]3CN(Cc4ccsc4)C[C@@H]3C2)cs1 | 2.99
O=C(C1CCOCC1)N1C[C@@H]2CN(Cc3ccsc3)CCO[C@@H]2C1 | -77.5
COCCN1CCc2ncnc(NC(C)C)c2CC1 | 2.13
O=C(CCn1cncn1)N1C[C@@H]2CC[C@H]1CN(Cc1ccncc1)C2 | 9.53

From ChEMBL document CHEMBL4513216, “Probing the Open Global Health Chemical Diversity Library for Multistage-Active Starting Points for Next-Generation Antimalarials” (ACS Infect Dis, 2020)
